Several values for one entry are separate records, joined by “and”; a condition that tells them apart may be missing. Identical values can stand only once.
How the values were obtained:
Type in all cases: toxicity, cell-based
U2OS = assay: Multiplex assay against U2OS; details: human
Summary of the method: (§1)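 Tubulin, mitochondrial-mass and membrane-permeability phenotypes are per cents of healthy-nucleus cells. Cells were gated by CellPathfinder machine learning into Hoechst high-intensity objects or normal cells, normal cells into healthy, pyknosed or fragmented nuclei, and pyknosed cells into mitotic or apoptotic. Before that, live cells stained at seeding with Hoechst33342, BioTracker Green Microtubule Cytoskeleton Dye, MitoTracker Red and Annexin V Alexa Fluor 680 were imaged on a CQ1 microscope at 37°C and 5% CO2 after compound addition.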

Fibroblast = assay: Multiplex assay against human fibroblast; summary of the method: as §1
HEK-293T = assay: Multiplex assay against HEK293T; details: human; summary of the method: as §1
[1] = 12 h, 1 µM, compound concentration 1 uM
[2] = 12 h, 10 µM, compound concentration 10 uM
[3] = 24 h, 1 µM, compound concentration 1 uM
[4] = 24 h, 10 µM, compound concentration 10 uM
[5] = 48 h, 1 µM, compound concentration 1 uM
[6] = 48 h, 10 µM, compound concentration 10 uM

## C=CCN1C[C@H](C(=O)N(CCCN(C)C)C(=O)NCC)C[C@@H]2c3cccc4[nH]cc(c34)C[C@H]21 [CABERGOLINE]
U2OS; [1]
  Population Apoptotic (%): 86% and 57%
  Population Fragmented Nuclei (%): 13% and 9%
  Population Healthy Nuclei (%): 72% and 84%
  Population Hoechst High Intensity Objects (%): 2% and 3%
  Population Membrane Permeable-Phenotype (%): 3% and 8%
  Population Mitochondria Different-Phenotype (%): 1% and 4%
  Population Normal (%): 97% and 96%
  Population Pyknosed Nuclei (%): 13% and 5%
  Population Tubulin-Different-Phenotype (%): 1% and 5%
  Total Cell Count: 228 and 129
U2OS; [2]
  Population Apoptotic (%): 69% and 64%
  Population Fragmented Nuclei (%): 35% and 17%
  Population Healthy Nuclei (%): 52% and 70%
  Population Hoechst High Intensity Objects (%): 3% and 2%
  Population Membrane Permeable-Phenotype (%): 15% and 13%
  Population Mitochondria Different-Phenotype (%): 9% and 21%
  Population Mitotic Cells (%): 30% and 35%
  Population Normal (%): 96% and 97%
  Population Pyknosed Nuclei (%): 11% and 12%
  Population Tubulin-Different-Phenotype (%): 11% and 9%
  Total Cell Count: 228 and 143
U2OS; [3]
  Population Apoptotic (%): 82% and 64%
  Population Fragmented Nuclei (%): 15% and 7%
  Population Healthy Nuclei (%): 74% and 83%
  Population Hoechst High Intensity Objects (%): 3% and 1%
  Population Membrane Permeable-Phenotype (%): 1% and 9%
  Population Mitochondria Different-Phenotype (%): 1% and 4%
  Population Mitotic Cells (%): 17% and 35%
  Population Normal (%): 96% and 98%
  Population Pyknosed Nuclei (%): 10% and 8%
  Population Tubulin-Different-Phenotype (%): 0% and 6%
  Total Cell Count: 295 and 162
U2OS; [4]
  Population Apoptotic (%): 65% and 88%
  Population Fragmented Nuclei (%): 33% and 14%
  Population Healthy Nuclei (%): 54% and 75%
  Population Hoechst High Intensity Objects (%): 3% and 2%
  Population Membrane Permeable-Phenotype (%): 10% and 13%
  Population Mitochondria Different-Phenotype (%): 5% and 12%
  Population Normal (%): 96% and 97%
  Population Pyknosed Nuclei (%): 11% and 10%
  Population Tubulin-Different-Phenotype (%): 4% and 10%
  Total Cell Count: 228 and 165
U2OS; [5]
  Population Apoptotic (%): 88% and 93%
  Population Fragmented Nuclei (%): 13%
  Population Healthy Nuclei (%): 77% and 73%
  Population Hoechst High Intensity Objects (%): 2% and 3%
  Population Membrane Permeable-Phenotype (%): 5% and 4%
  Population Mitochondria Different-Phenotype (%): 1% and 4%
  Population Mitotic Cells (%): 11% and 6%
  Population Normal (%): 97% and 96%
  Population Pyknosed Nuclei (%): 8% and 13%
  Population Tubulin-Different-Phenotype (%): 3%
  Total Cell Count: 405 and 221
U2OS; [6]
  Population Apoptotic (%): 86% and 87%
  Population Fragmented Nuclei (%): 30% and 13%
  Population Healthy Nuclei (%): 57% and 66%
  Population Hoechst High Intensity Objects (%): 3% and 4%
  Population Membrane Permeable-Phenotype (%): 7% and 9%
  Population Mitochondria Different-Phenotype (%): 1% and 9%
  Population Mitotic Cells (%): 13% and 12%
  Population Normal (%): 96% and 95%
  Population Pyknosed Nuclei (%): 12% and 20%
  Population Tubulin-Different-Phenotype (%): 3% and 5%
  Total Cell Count: 303 and 206
Fibroblast; [1]
  Population Apoptotic (%): 69% and 35%
  Population Fragmented Nuclei (%): 13% and 20%
  Population Healthy Nuclei (%): 78% and 46%
  Population Hoechst High Intensity Objects (%): 6%
  Population Membrane Permeable-Phenotype (%): 0% and 4%
  Population Mitochondria Different-Phenotype (%): 2% and 1%
  Population Mitotic Cells (%): 30% and 64%
  Population Normal (%): 93%
  Population Tubulin-Different-Phenotype (%): 26% and 25%
  Total Cell Count: 186 and 144
Fibroblast; [2]
  Population Apoptotic (%): 50% and 35%
  Population Fragmented Nuclei (%): 25% and 44%
  Population Healthy Nuclei (%): 64% and 39%
  Population Hoechst High Intensity Objects (%): 3% and 5%
  Population Membrane Permeable-Phenotype (%): 0% and 6%
  Population Mitochondria Different-Phenotype (%): 11% and 10%
  Population Mitotic Cells (%): 50% and 64%
  Population Normal (%): 96% and 94%
  Population Pyknosed Nuclei (%): 10% and 16%
  Population Tubulin-Different-Phenotype (%): 46% and 53%
  Total Cell Count: 248 and 178
Fibroblast; [3]
  Population Apoptotic (%): 68% and 44%
  Population Fragmented Nuclei (%): 15% and 24%
  Population Healthy Nuclei (%): 74% and 46%
  Population Hoechst High Intensity Objects (%): 4% and 6%
  Population Membrane Permeable-Phenotype (%): 1% and 3%
  Population Mitochondria Different-Phenotype (%): 3%
  Population Mitotic Cells (%): 31% and 55%
  Population Normal (%): 95% and 93%
  Population Pyknosed Nuclei (%): 10% and 29%
  Population Tubulin-Different-Phenotype (%): 33% and 39%
  Total Cell Count: 198 and 132
Fibroblast; [4]
  Population Apoptotic (%): 73% and 43%
  Population Fragmented Nuclei (%): 28% and 43%
  Population Healthy Nuclei (%): 65% and 46%
  Population Hoechst High Intensity Objects (%): 1% and 10%
  Population Membrane Permeable-Phenotype (%): 0% and 2%
  Population Mitochondria Different-Phenotype (%): 7% and 5%
  Population Mitotic Cells (%): 26% and 56%
  Population Normal (%): 98% and 89%
  Population Pyknosed Nuclei (%): 5% and 9%
  Population Tubulin-Different-Phenotype (%): 44% and 53%
  Total Cell Count: 274 and 181
Fibroblast; [5]
  Population Apoptotic (%): 56% and 58%
  Population Fragmented Nuclei (%): 15% and 24%
  Population Healthy Nuclei (%): 75% and 54%
  Population Hoechst High Intensity Objects (%): 5% and 7%
  Population Membrane Permeable-Phenotype (%): 0% and 6%
  Population Mitochondria Different-Phenotype (%): 6% and 1%
  Population Mitotic Cells (%): 43% and 41%
  Population Normal (%): 94% and 92%
  Population Pyknosed Nuclei (%): 8% and 21%
  Population Tubulin-Different-Phenotype (%): 34% and 33%
  Total Cell Count: 189 and 156
Fibroblast; [6]
  Population Apoptotic (%): 72% and 46%
  Population Fragmented Nuclei (%): 24% and 52%
  Population Healthy Nuclei (%): 68% and 37%
  Population Hoechst High Intensity Objects (%): 4% and 5%
  Population Membrane Permeable-Phenotype (%): 1% and 6%
  Population Mitochondria Different-Phenotype (%): 4% and 11%
  Population Mitotic Cells (%): 27% and 53%
  Population Normal (%): 95% and 94%
  Population Pyknosed Nuclei (%): 6% and 9%
  Population Tubulin-Different-Phenotype (%): 46% and 44%
  Total Cell Count: 282 and 170
HEK-293T; [1]
  Population Apoptotic (%): 36% and 37%
  Population Fragmented Nuclei (%): 4% and 5%
  Population Healthy Nuclei (%): 76% and 79%
  Population Hoechst High Intensity Objects (%): 8%
  Population Membrane Permeable-Phenotype (%): 0%
  Population Mitochondria Different-Phenotype (%): 51% and 68%
  Population Mitotic Cells (%): 63% and 62%
  Population Normal (%): 91%
  Population Pyknosed Nuclei (%): 18% and 14%
  Population Tubulin-Different-Phenotype (%): 41% and 24%
  Total Cell Count: 370 and 322
HEK-293T; [2]
  Population Apoptotic (%): 53% and 60%
  Population Fragmented Nuclei (%): 8% and 6%
  Population Healthy Nuclei (%): 76% and 78%
  Population Hoechst High Intensity Objects (%): 12% and 8%
  Population Membrane Permeable-Phenotype (%): 0%
  Population Mitochondria Different-Phenotype (%): 65% and 81%
  Population Mitotic Cells (%): 46% and 40%
  Population Normal (%): 87% and 91%
  Population Pyknosed Nuclei (%): 14%
  Population Tubulin-Different-Phenotype (%): 54% and 55%
  Total Cell Count: 438 and 371
HEK-293T; [3]
  Population Apoptotic (%): 43% and 40%
  Population Fragmented Nuclei (%): 9% and 6%
  Population Healthy Nuclei (%): 80% and 83%
  Population Hoechst High Intensity Objects (%): 4% and 6%
  Population Membrane Permeable-Phenotype (%): 1% and 0%
  Population Mitochondria Different-Phenotype (%): 29% and 46%
  Population Mitotic Cells (%): 56% and 59%
  Population Normal (%): 95% and 93%
  Population Pyknosed Nuclei (%): 10% and 9%
  Population Tubulin-Different-Phenotype (%): 20% and 19%
  Total Cell Count: 512 and 406
HEK-293T; [4]
  Population Apoptotic (%): 37% and 42%
  Population Fragmented Nuclei (%): 10%
  Population Healthy Nuclei (%): 77% and 79%
  Population Hoechst High Intensity Objects (%): 8% and 12%
  Population Membrane Permeable-Phenotype (%): 0%
  Population Mitochondria Different-Phenotype (%): 51% and 64%
  Population Mitotic Cells (%): 62% and 57%
  Population Normal (%): 91% and 87%
  Population Pyknosed Nuclei (%): 11% and 9%
  Population Tubulin-Different-Phenotype (%): 48% and 43%
  Total Cell Count: 556 and 425
HEK-293T; [5]
  Population Apoptotic (%): 13% and 35%
  Population Fragmented Nuclei (%): 12% and 11%
  Population Healthy Nuclei (%): 80% and 81%
  Population Hoechst High Intensity Objects (%): 4% and 3%
  Population Membrane Permeable-Phenotype (%): 1%
  Population Mitochondria Different-Phenotype (%): 21% and 23%
  Population Mitotic Cells (%): 86% and 65%
  Population Normal (%): 95% and 96%
  Population Pyknosed Nuclei (%): 7% and 6%
  Population Tubulin-Different-Phenotype (%): 16% and 10%
  Total Cell Count: 763 and 633
HEK-293T; [6]
  Population Apoptotic (%): 26% and 43%
  Population Fragmented Nuclei (%): 13% and 10%
  Population Healthy Nuclei (%): 76% and 82%
  Population Hoechst High Intensity Objects (%): 5% and 6%
  Population Membrane Permeable-Phenotype (%): 0%
  Population Mitochondria Different-Phenotype (%): 35% and 32%
  Population Mitotic Cells (%): 73% and 56%
  Population Normal (%): 94% and 93%
  Population Pyknosed Nuclei (%): 9% and 6%
  Population Tubulin-Different-Phenotype (%): 25% and 20%
  Total Cell Count: 786 and 676

Source: ChEMBL document CHEMBL5724801, “EUbOPEN Chemogenomics Library - Multiplex” (2024)
